Data: ChEMBL document CHEMBL1139940, “2-Aryl-2-hydroxyethylamine substituted 4-oxo-4,7-dihydrothieno[2,3-b]pyridines as broad-spectrum inhibitors of human herpesvirus polymerases” (Bioorg Med Chem Lett, 2007)
pIC50: −log10 of the molar value. Converted amounts (≈) assume the structure as drawn.

Key:
[1] = target: T1, DNA polymerase catalytic subunit (Human cytomegalovirus (strain AD169) (HHV-5) (Human herpesvirus 5), UniProt P08546); assay: Inhibition of HCMV DNA polymerase by scintillation proximity assay; parameters: species or system Human betaherpesvirus 5
T1 sequence (P08546 whole entry): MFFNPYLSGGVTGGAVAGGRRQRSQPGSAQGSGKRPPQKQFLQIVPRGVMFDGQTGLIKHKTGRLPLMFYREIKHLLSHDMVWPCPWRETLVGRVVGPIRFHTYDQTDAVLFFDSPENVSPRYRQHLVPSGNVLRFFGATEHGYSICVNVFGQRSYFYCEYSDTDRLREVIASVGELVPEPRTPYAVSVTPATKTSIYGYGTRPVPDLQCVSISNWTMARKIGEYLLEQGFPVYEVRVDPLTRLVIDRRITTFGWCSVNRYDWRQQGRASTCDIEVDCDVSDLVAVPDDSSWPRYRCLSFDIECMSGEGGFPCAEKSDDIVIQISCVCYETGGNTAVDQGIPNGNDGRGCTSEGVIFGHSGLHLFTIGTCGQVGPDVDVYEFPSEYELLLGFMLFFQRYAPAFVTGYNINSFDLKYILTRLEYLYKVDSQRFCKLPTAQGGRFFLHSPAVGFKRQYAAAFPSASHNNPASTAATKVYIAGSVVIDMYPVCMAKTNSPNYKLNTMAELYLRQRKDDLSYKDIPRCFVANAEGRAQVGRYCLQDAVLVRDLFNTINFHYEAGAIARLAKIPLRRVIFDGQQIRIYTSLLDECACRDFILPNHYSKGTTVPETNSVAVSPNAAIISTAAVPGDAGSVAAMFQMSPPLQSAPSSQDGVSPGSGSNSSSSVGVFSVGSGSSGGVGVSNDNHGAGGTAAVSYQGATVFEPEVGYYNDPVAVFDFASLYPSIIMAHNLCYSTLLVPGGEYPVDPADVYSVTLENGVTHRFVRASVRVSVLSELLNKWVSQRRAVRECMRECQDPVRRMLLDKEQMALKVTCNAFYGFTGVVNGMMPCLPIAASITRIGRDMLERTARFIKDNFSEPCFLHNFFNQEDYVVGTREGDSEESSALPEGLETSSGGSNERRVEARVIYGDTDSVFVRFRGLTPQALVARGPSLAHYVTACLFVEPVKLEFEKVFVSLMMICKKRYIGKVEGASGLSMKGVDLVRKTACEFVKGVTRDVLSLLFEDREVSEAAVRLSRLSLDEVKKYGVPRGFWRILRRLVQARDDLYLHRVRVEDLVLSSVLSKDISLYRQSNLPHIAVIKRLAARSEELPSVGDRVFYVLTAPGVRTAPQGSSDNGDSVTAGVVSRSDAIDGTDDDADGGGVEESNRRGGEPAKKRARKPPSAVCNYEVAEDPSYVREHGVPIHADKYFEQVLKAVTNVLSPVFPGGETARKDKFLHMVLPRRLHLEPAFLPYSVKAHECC
Summary of the method: (§1)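 Purified viral or human DNA polymerase; incorporation of 3H-labeled nucleotide into template-primer measured by scintillation proximity.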

[2] = tested on: Human betaherpesvirus 5; assay: Antiviral activity against HCMV Davis in HFF cells by plaque reduction assay; format: functional, organism-based; details: Human betaherpesvirus 5, Davis
Summary of the method: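 Plaque reduction in human foreskin fibroblasts infected with Davis strain; values are means of at least two experiments, SD given.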

[3] = Inhibition of VZV DNA polymerase by scintillation proximity assay; parameters: species or system Human alphaherpesvirus 3; summary of the method: as §1
[4] = Inhibition of HSV1 DNA polymerase by scintillation proximity assay; parameters: species or system Human alphaherpesvirus 1; summary of the method: as §1
[5] = Aqueous solubility of the compound; format: physicochemical
[6] = tested on: Human alphaherpesvirus 1; assay: Antiviral activity against HSV1 KOS in Vero cells by plaque reduction assay; format: functional, organism-based; details: Human alphaherpesvirus 1, KOS
[7] = tested on: Human alphaherpesvirus 3; assay: Antiviral activity against VZV Webster in HFF cells by plaque reduction assay; format: functional, organism-based; details: Human alphaherpesvirus 3, Webster
[8] = Inhibition of human DNA polymerase delta by scintillation proximity assay; summary of the method: as §1
[9] = Oral bioavailability in dog at 15 mg/kg; format: ADME, organism-based, Canis lupus familiaris; details: in vivo
[10] = Cytotoxicity against HFF cells after 3 days; format: cell-based; details: human
Summary of the method: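 Subconfluent replicating HFF monolayers exposed to compound for 3 days; viability scored by microscopic evaluation and quantitative neutral red dye uptake; CC50 from a single determination.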

[11] = Inhibition of EBV DNA polymerase by T7 quick-coupled transcription-translation system; parameters: species or system human gammaherpesvirus 4
Summary of the method: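 EBV polymerase plus BMRF-1 in 50 mM Tris pH 8, 70 mM NH4SO4, 10 mM MgCl2, dCTP/dTTP/dGTP, 0.5 µCi 32P-dATP, 100 µg/mL activated calf thymus DNA; compound added before enzyme, 1% final DMSO; 30 min at 37 °C; TCA precipitation onto glass filters, incorporated 32P counted by scintillation.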

[12] = tested on: Human gammaherpesvirus 4; assay: Antiviral activity against EBV in GG68 cells after 72 hrs; format: functional, organism-based; details: human gammaherpesvirus 4, GG68, 72 h
Summary of the method: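 GG68 cells induced into lytic replication with 40 ng/mL TPA plus 4 mM n-butyric acid; compound added at 0.5% final DMSO; 72 h at 37 °C, then cells lysed and DNA harvested.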

[13] = Inhibition of human DNA polymerase gamma by scintillation proximity assay; summary of the method: as §1
[14] = Inhibition of human DNA polymerase alpha by scintillation proximity assay; summary of the method: as §1
[15] = Oral bioavailability in rat at 15 mg/kg; format: ADME, organism-based; details: in vivo

Row | SMILES | pIC50 [1] | pIC50 [2] | further results
1 | CN(Cc1cc2c(=O)c(C(=O)NCc3ccc(Cl)cc3)cn(C)c2s1)CC(O)c1ccccc1 (centres undefined) | 7.00 | 6.74 | 
2 | CCN(Cc1cc2c(=O)c(C(=O)NCc3ccc(Cl)cc3)cn(C)c2s1)CC(O)c1ccccc1 (centres undefined) | 6.62 | 6.35 | 
3 | CC(C)N(Cc1cc2c(=O)c(C(=O)NCc3ccc(Cl)cc3)cn(C)c2s1)CC(O)c1ccccc1 (centres undefined) | 5.69 | 5.80 | 
4 | CN(Cc1cc2c(=O)c(C(=O)NCc3ccc(Cl)cc3)cn(C)c2s1)C[C@@H](O)c1ccccc1 |  |  | pIC50 [3]: 6.70; pIC50 [4]: 6.40
5 | CN(Cc1cc2c(=O)c(C(=O)NCc3ccc(Cl)cc3)cn(C)c2s1)C[C@H](O)c1ccccc1 | 5.59 |  | pIC50 [3]: 5.30; pIC50 [4]: 4.98
6 | CN(Cc1cc2c(=O)c(C(=O)NCc3ccc(F)cc3)cn(C)c2s1)CC(O)c1ccc(F)cc1 (centres undefined) | 6.66 | 6.70 | 
7 | CN(Cc1cc2c(=O)c(C(=O)NCc3cccc(Cl)c3)cn(C)c2s1)CC(O)c1ccc(F)cc1 (centres undefined) | 6.69 | 6.60 | 
8 | CN(Cc1cc2c(=O)c(C(=O)NCc3cccc(Cl)c3)cn(C)c2s1)CC(O)c1ccccn1 (centres undefined) | 7.07 | 7.05 | solubility [5]: 9 µM (≈ 4.47 µg/mL)
9 | CN(Cc1cc2c(=O)c(C(=O)NCc3cccc(Cl)c3)cn(C)c2s1)CC(O)c1cccnc1 (centres undefined) | 6.80 | 7.22 | 
10 | CN(Cc1cc2c(=O)c(C(=O)NCc3ccc(Cl)cc3)cn(C)c2s1)CC(O)c1ccncc1 (centres undefined) | 6.70 | 7.07 | 
11 | CN(Cc1cc2c(=O)c(C(=O)NCc3ccc(Cl)cc3)cn(C)c2s1)CC(O)c1ccco1 (centres undefined) | 7.11 | 7.52 | solubility [5]: 0.4 µM (≈ 0.194 µg/mL)
12 | CN(Cc1cc2c(=O)c(C(=O)NCc3ccc(Cl)cc3)cn(C)c2s1)CC(O)c1ccc2ccccc2n1 (centres undefined) | 7.19 | 7.40 | 
13 | CN(Cc1cc2c(=O)c(C(=O)NCc3ccc(Cl)cc3)cn(C)c2s1)CC(O)c1cccs1 (centres undefined) | 6.76 | 6.60 | 
14 | CN(Cc1cc2c(=O)c(C(=O)NCc3ccc(Cl)cc3)cn(C)c2s1)CC(O)c1cccc(C#N)c1 (centres undefined) | 7.18 | 7.00 | 
15 | CN(Cc1cc2c(=O)c(C(=O)NCc3ccc(Cl)cc3)cn(C)c2s1)CC(O)c1ccc(C#N)cc1 (centres undefined) | 6.50 | 6.52 | 
16 | COc1cccc(C(O)CN(C)Cc2cc3c(=O)c(C(=O)NCc4ccc(Cl)cc4)cn(C)c3s2)c1 (centres undefined) | 7.06 | 7.70 | 
17 | CN(Cc1cc2c(=O)c(C(=O)NCc3ccc(Cl)cc3)cn(C)c2s1)CC(O)c1nccs1 (centres undefined) | 6.63 | 6.70 | 

Row | SMILES | pIC50 [1] | pIC50 [2] | further results
18 | CN(Cc1cc2c(=O)c(C(=O)NCc3ccc(Cl)cc3)cn(C)c2s1)CC(O)c1ncccn1 (centres undefined) | 7.00 | 7.00 | 
19 | CN(Cc1cc2c(=O)c(C(=O)NCc3ccc(Cl)cc3)cn(C)c2s1)CC(O)c1cnccn1 (centres undefined) | 7.07 | 7.19 | solubility [5]: 72 µM (≈ 35.9 µg/mL)
20 | CC(C)C(O)CN(C)Cc1cc2c(=O)c(C(=O)NCc3ccc(Cl)cc3)cn(C)c2s1 (centres undefined) | 4.76 | < 5.30 | 
21 | C[C@H](O)CN(C)Cc1cc2c(=O)c(C(=O)NCc3ccc(Cl)cc3)cn(C)c2s1 | 7.46 |  | 
22 | CN(Cc1cc2c(=O)c(C(=O)NCc3cccc(Cl)c3)cn(C)c2s1)C[C@@H](O)c1ccccn1 | 7.21 | 7.00 | pIC50 [6]: 5.52; pIC50 [7]: 8.70; pIC50 [3]: 7.68; pIC50 [4]: 7.12; pIC50 [8]: < 4.40; bioavailability [9]: 76%; CC50 at 72 h [10]: > 100000 nM; pIC50 [11]: 7.15; pIC50 [12]: 6.70; pIC50 [13]: < 4.40; pIC50 [14]: < 4.40; bioavailability [15]: 45%
23 | Cn1cc(C(=O)NCc2ccc(Cl)cc2)c(=O)c2cc(CNCC(O)c3ccccc3)sc21 (centres undefined) | 5.08 | < 5.30 | 
24 | CN(Cc1cc2c(=O)c(C(=O)NCc3ccc(Cl)cc3)cn(C)c2s1)C[C@@H](O)c1cnccn1 | 7.43 | 7.82 | pIC50 [6]: 5.80; pIC50 [7]: 8.15; pIC50 [3]: 7.72; pIC50 [4]: 7.12; pIC50 [8]: < 4.40; bioavailability [9]: 66%; CC50 at 72 h [10]: > 100000 nM; pIC50 [13]: < 4.40; pIC50 [14]: < 4.40; bioavailability [15]: 21%
25 | Cn1cc(C(=O)NCc2ccc(Cl)cc2)c(=O)c2cc(CN(CCO)CC(O)c3ccccc3)sc21 (centres undefined) | 5.80 | 6.40 | 
26 | Cn1cc(C(=O)NCc2ccc(Cl)cc2)c(=O)c2cc(CN(CC(O)c3ccccc3)C3CC3)sc21 (centres undefined) | 5.05 | < 5.30 | 
27 | CN(Cc1cc2c(=O)c(C(=O)NCc3ccc(Cl)cc3)cn(C)c2s1)CC(O)c1ccoc1 (centres undefined) | 6.60 | 6.40 | 
28 | CN(Cc1cc2c(=O)c(C(=O)NCc3ccc(Cl)cc3)cn(C)c2s1)CC(O)c1cc2ccccc2o1 (centres undefined) | 7.92 | 6.82 | 
29 | CC(O)CN(C)Cc1cc2c(=O)c(C(=O)NCc3ccc(Cl)cc3)cn(C)c2s1 (centres undefined) | 5.45 | 5.82 | 
30 | CN(Cc1cc2c(=O)c(C(=O)NCc3ccc(Cl)cc3)cn(C)c2s1)CC(O)c1ccc(O)cc1 (centres undefined) | 7.00 | 7.24 | 
31 | Nc1nc2c(ncn2COCCO)c(=O)[nH]1 [ACYCLOVIR] |  |  | CC50 at 72 h [10]: > 100000 nM; pIC50 [12]: 5.16
32 | O=C(O)P(=O)(O)O [FOSCARNET] |  |  | pIC50 [13]: > 6.55
33 | Nc1nc(O)c2ncn(COC(CO)CO)c2n1 [GANCICLOVIR] |  |  | CC50 at 72 h [10]: > 100000 nM
